STAT3 act – activators of IL-6 induced STAT3 signaling. U3A cells, IL-6 STAT3-luciferase reporter, luminescence; 100% = signal with IL-6 EC80 alone. 190,000 compounds, 0.91% hits. activation (% of control), % at 5.6 µM;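 active means activation above the screen-wide mean of compound activation plus 3 SD, cut at about 130% in these data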;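 further: 0% = background luminescence of wells with medium and substrate only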
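Assay system – human STAT1-deficient U3A cells with stable STAT3-luciferase reporter · Also added – IL-6 (33 ng/mL) · Schedule – compound 1 h, then IL-6 6 h at 37 °C · Technique – reporter luminescence signal · Evaluation – % activation versus median of IL-6-stimulated wells · Benchmarks – IL-6-only wells as 100% reference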
STAT1 blocker – reduces IFN-gamma driven STAT1 reporter signal. NIH 3T3 STAT1-luciferase reporter, luminescence. inhibition, % at 5.5 µM. 200,000 compounds, 0.35% hits. AID 920;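 active means inhibition above a set limit, the mean inhibition across all tested compounds plus 3 SD, cut at about 34% in these data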;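 further: 0% = IFN-gamma with DMSO and 100% = IFN-gamma with 300 µM nifuroxazide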
NF-kB expr up – NF-kB expression increase, human neuronal cells; NF-kB reporter expression; stronger effect = higher value; fold change at 12.5 µM; 190,000 compounds, 1.6% hits; in the data active means fold change above about 3.3
APP 5'UTR act – activates APP 5'UTR luciferase reporter | SH-SY5Y APP 5'UTR luciferase reporter, luminescence; zero percent = DMSO vehicle wells | activation, % at 2 µM | 190,000 compounds, 1% hits | AID 1276;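 active means activation above a set limit, based on mean plus 3 SD of controls, cut at about 140% in these data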
STAT3 blocker – STAT3 signaling inhibition. inhibition, % at 5.5 µM. 190,000 compounds, 0.89% hits. U3A cells, IL-6 STAT3-luciferase reporter, luminescence; host cell line lacks STAT1;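 active means inhibition above the mean inhibition across all screened compounds plus 3 SD, cut at about 44% in these data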;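 further: 0% = DMSO only wells and 100% = 100 µM nifuroxazide control wells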
STAT1 activator – increases IFN-gamma driven STAT1 reporter signal; NIH 3T3 STAT1-luciferase reporter, luminescence; 100% = IFN-gamma alone, no compound; AID 932; 200,000 compounds, 2.6% hits; activation (% of control), % at 5.5 µM;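 active means activation above the screen-wide mean activation plus 3 SD, cut at about 130% in these data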;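 further: raw ratio to IFN-gamma control signal so 100% means no change and 0% no light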
Starred values were filed as active, the others as inactive; . = no result shown. Compounds with a hit are over-represented: about 4.9% of the library has one in this group of screens.

SMILES | STAT3 act | STAT1 blocker | NF-kB expr up | APP 5'UTR act | STAT3 blocker | STAT1 activator
Cc1nnc(N/N=C/c2cccc(OCc3ccc(Cl)c(Cl)c3)c2)n1N | 113.2 | -44.5 | 0.99 | 36.2 | -21.3 | 140.5*
COC(=O)c1sccc1OCc1cccc(OC)c1 | 90.5 | -3.0 | 1.39 | 13.1 | 15.3 | 102.5
Cn1c(=O)c(C(=O)c2ccccc2)nc2ccccc21 | 111.5 | -3.1 | 0.98 | 18.9 | -7.4 | 102.8
Cc1ccccc1-c1nn(-c2ccc(F)cc2F)cc1CNC1CC1 | 94.3 | 5.0 | . | 11.0 | 11.5 | 94.0
CCCCCCOC(=O)Nc1ccc(S(=O)(=O)Nc2cccc([N+](=O)[O-])c2)cc1 | 106.7 | 3.4 | 0.99 | -3.3 | -10.6 | 96.9
COc1ccc([N+](=O)[O-])cc1N/C(=N/S(=O)(=O)c1ccccc1)c1ccccc1 | 101.1 | 1.9 | 1.18 | 4.4 | 9.3 | 96.6
Cc1cc(/C=N/n2cnnc2)c(C)n1-c1ccc(OCc2ccc(Cl)cc2Cl)cc1 | 50.6 | 39.6* | 0.46 | -50.9 | 61.3* | 63.5
Cc1ccc(/C=C/C(=O)Nc2ncc(C)s2)o1 | 105.2 | -52.1 | 3.06 | 120.7 | -6.5 | 147.4*
O=C(/C=C\Nc1ccccc1Br)c1ccc2c(c1)OCO2 | 27.3 | 81.9* | 5.96* | 147.7* | 86.9* | 24.1
Nc1nnnn1/N=C/c1cccc(O)c1 | 129.6 | -5.2 | 1.07 | -2.7 | -21.5 | 104.0
NNC(=O)c1cc(Cl)ccc1Cl | 100.8 | 1.5 | 1.17 | -18.7 | -3.5 | 100.8
Cc1ccccc1Nc1nc(N)nc(COC(=O)c2ccccc2)n1 | 122.7 | -22.1 | 2.18 | 76.1 | -24.0 | 119.4
O=C(O)c1ccc(N2CCCCS2(=O)=O)cc1 | 103.4 | 5.9 | 1.19 | -17.4 | 2.0 | 94.4
c1ccc(-c2csc3ncnc(NCCCN4CCOCC4)c23)cc1 | 84.9 | 14.5 | 0.85 | 2.2 | 20.1 | 87.7
COc1ccc(-c2nc(-c3ccccc3OC)no2)cc1OC | 95.8 | -34.6 | 1.23 | 31.2 | 7.4 | 131.7*
O=C(CNC(=O)c1ccccc1)OC1CCCCC1 | 98.8 | -37.5 | 2.89 | 93.5 | 6.9 | 134.7*
CC(C)(C)OC(=O)N1CCN(c2ccc([N+](=O)[O-])cc2)CC1 | 89.0 | 11.5 | 1.27 | 2.4 | 15.9 | 89.2
c1ccc(-c2cc3n(c2)CCc2ccccc2-3)cc1 | 190.8* | -42.5 | 2.89 | 47.7 | -105.5 | 130.0*
CC(=O)Nc1cc2c(ccc3ccccc32)oc1=O | 85.3 | -24.4 | 1.49 | 3.8 | 19.5 | 120.9
Cc1occc1C(=O)N/N=C/C=C/c1ccccc1 | 98.3 | -51.8 | 2.63 | 54.7 | 13.3 | 146.5*
CCOC(=O)N1CCN(CC(=O)Nc2c(C(=O)OC)[nH]c3ccccc23)CC1 | 105.0 | 1.0 | 1.04 | 13.2 | -2.2 | 99.1
COc1cc(C2C(S(=O)(=O)c3ccccc3)CON2C)ccc1OCc1ccc(F)cc1 (configuration not stated) | 98.0 | 1.0 | 6.63* | 35.0 | 9.2 | 98.2
Cc1ccc(C2=NNC(=Nc3ccc(F)cc3)SC2)cc1 | 105.5 | -7.3 | 1.83 | 39.7 | -2.8 | 104.9
Cc1[nH]c2ccccc2c1SCC(=O)N1CCCCCC1 | 95.6 | 2.5 | 1.42 | 6.5 | 7.4 | 98.1
CCCCN(C(=O)CSc1nnc(Nc2ccccc2)s1)c1c(N)n(CCC)c(=O)[nH]c1=O | 110.2 | 6.9 | 1.4 | -4.4 | -2.9 | 93.7
SMILES | STAT3 act | STAT1 blocker | NF-kB expr up | APP 5'UTR act | STAT3 blocker | STAT1 activator
Cc1ccc(S(=O)(=O)NNC(=O)NC23CC4CC(CC(C4)C2)C3)cc1 | 111.4 | -4.6 | 1.11 | 11.3 | -9.0 | 104.1
COc1ccc(C(=O)Nc2nccs2)cc1OC | 106.1 | -14.9 | 1.31 | -4.8 | -0.7 | 112.7
O=C(CCl)Nc1cc(SCC(O)CO)cc([N+](=O)[O-])c1 (configuration not stated) | 20.5 | 53.8* | 0.15 | 16.4 | 98.5* | 48.8
CCCC1=C(C(=O)OCC)C(c2ccc(OC)c(CSc3ccccn3)c2)C(C#N)=C(N)O1 (configuration not stated) | 110.2 | -2.2 | 0.97 | . | -11.6 | 102.0
Cc1ccc(/C=C/C(=O)Nc2nc3ccccc3[nH]2)cc1 | 114.7 | -32.0 | 2.05 | 179.7* | -15.3 | 128.6*
COc1ccc(C(c2c[nH]c3ccccc23)c2c[nH]c3ccccc23)cc1O | 191.9* | -1.1 | 0.95 | -2.8 | -107.4 | 101.0
O=C(O)C1CCCCC1C(=O)NCc1ccccn1 (configuration not stated) | 102.0 | -9.9 | 1.11 | -0.6 | 2.3 | 105.9
COc1ccc(Nc2cc(C)c3ccccc3n2)cc1 | 95.5 | -37.4 | 1.99 | 85.1 | 13.3 | 132.0*
COc1ccc(C(=O)Cn2nnc(-c3ccccc3F)n2)cc1 | 97.5 | -2.5 | 1.55 | 24.9 | 5.5 | 102.3
COc1ccc(CNC(=O)CN(Cc2ccc(F)cc2)C(=O)c2csnn2)cc1 | 93.6 | 10.0 | 0.96 | 16.7 | 11.7 | 90.4
COc1ccc2cc(C(N)=O)c(=Nc3ccc(C)cc3)oc2c1 | 98.3 | -42.8 | 1.34 | 15.5 | 13.3 | 138.2*
CN(C)C(=O)c1ccc(COc2ccccc2Br)o1 | 95.3 | -32.9 | 2.25 | 76.2 | 7.1 | 132.3*
Cc1ccc(C2(C)NC(=O)N(CC(=O)Nc3ccc4c(c3)OCO4)C2=O)cc1 (configuration not stated) | 102.1 | 14.1 | 0.81 | -6.4 | 3.9 | 87.4
CCCC(CCC)C(=O)Nc1ccc2c(c1)N(C(=O)CCN1CCN(C)CC1)c1ccccc1CC2 | 103.3 | 6.1 | 1.05 | 10.5 | -1.5 | 92.6
O=C(CSc1ccccc1)Nc1ccncc1 | 93.9 | 2.0 | 0.99 | 8.2 | 10.2 | 91.1
COc1ccc(NC(=O)Nc2ccc(N(C)C)cc2)cc1 | 103.9 | -40.1 | 1.61 | 93.9 | -3.7 | 137.0*
O=C(c1ccc([N+](=O)[O-])o1)N1CCOCC1 | 104.7 | -3.6 | 1.13 | 9.0 | 0.5 | 103.0
Nc1ccc(C(=O)OCc2nc3c(ccc4ccccc43)[nH]2)cc1 | 135.6* | -52.8 | 2.36 | 92.3 | -38.9 | 150.9*
Cc1cc(C)c(S(=O)(=O)/N=C2/C=C(Sc3ncn[nH]3)C(=O)c3ccccc32)cc1C | 143.0* | 1.4 | 0.46 | -88.8 | -55.3 | 98.8
CCn1c(C)nc2cc(C(=O)N/N=C(\C)c3ccccc3O)ccc21 | 92.9 | -42.8 | 1.39 | 56.5 | 16.0 | 136.9*
Cc1cc(C)nc(Sc2nc(C)nc3c2oc2ccccc23)n1 | 127.4 | 2.2 | 7.44* | -5.6 | -27.6 | 98.0
Cc1[nH]c2ccccc2c1C(=O)NS(=O)(=O)Nc1ccc(F)cc1 | 107.7 | -3.7 | 1.22 | 4.0 | -7.4 | 102.0
N#CCCN(CCN1CCCC1)S(=O)(=O)c1ccc(-c2ccc([N+](=O)[O-])cc2)cc1 | 96.3 | 1.7 | 0.94 | -21.6 | 5.7 | 97.0
COCCNC(=O)/C(C#N)=C/c1cc(C)n(-c2ccc(C)cc2)c1C | 99.3 | -48.5 | 6.19* | 153.7* | 6.6 | 145.3*
